Test results reported in ChEMBL document CHEMBL4699441, “Identification and Preclinical Evaluation of the Bicyclic Pyrimidine γ-Secretase Modulator BMS-932481” (ACS Med Chem Lett, 2019).
The source made the active and inactive calls. No cut-off for these calls is given here.

Columns and labels:
[1] = Inhibition of amyloid beta (1 to 42) secretion in human H4 cells overexpressing APP incubated for overnight by HTRF analysis; format: functional, cell-based
[2] = Suppression of total amyloid beta secretion in human H4 cells overexpressing APP incubated for overnight by Western blot analysis; format: ADME, cell-based
H4 [3] = assay: Induction of amyloid beta (1 to 37) secretion in human H4 cells overexpressing APP incubated for overnight by Western blot analysis; format: functional, cell-based
H4 [4] = assay: Induction of amyloid beta (1 to 38) secretion in human H4 cells overexpressing APP incubated for overnight by Western blot analysis; format: functional, cell-based
[5] = Reduction in amyloid beta (1 to 42) secretion in brain in triple transgenic LaFerla mouse at 30 mg/kg, po measured after 3 hrs relative to control; format: functional
Method in brief: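 Triple transgenic LaFerla mice (APP Swedish, MAPT P301L, PSEN1 M146V) given 30 mg/kg po; brain Aβ1-42 measured 3 h postdose; n = 3.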

[6] = Reduction in amyloid beta (1 to 42) secretion in brain in Harlan Sprague-Dawley rat at 10 mg/kg, po measured after 3 hrs relative to control; format: functional
Method in brief: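 Sprague–Dawley rats dosed 10 mg/kg po; brain Aβ1-42 measured 3 h postdose; n = 5.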

[7] = Plasma concentration in triple transgenic LaFerla mouse at 30 mg/kg, po measured after 3 hrs; format: ADME, organism-based
[8] = Plasma concentration in Harlan Sprague-Dawley rat at 10 mg/kg, po measured after 3 hrs; format: ADME, organism-based
[9] = Stability in human liver microsomes assessed as remaining compound measured after 10 mins by LC-MS/MS analysis; format: ADME, Microsome; details: read-out: Stabilty
Method in brief: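 High-throughput microsomal stability: 3 μM substrate, 1 mg/mL microsomal protein, 100 mM sodium phosphate pH 7.4, 37 °C; quenched at 10 min, LC–MS/MS, percent parent remaining reported.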

[10] = AUC (0 to 24 hrs) in Harlan Sprague-Dawley rat incubated for 24 hrs by LC-MS/MS analysis; format: ADME; parameters: time 24 hrs; details: in vivo
Rattus norvegicus = species on record: Rattus norvegicus; assay: Antialzheimer activity in Harlan Sprague-Dawley rat brain assessed as reduction in amyloid beta (1 to 42) AUC relative to control; format: functional; parameters: scale not given: the % may be the effect or the level left
[11] = Oral bioavailability in Sprague-Dawley rat incubated for 24 hrs by LC-MS/MS analysis; format: ADME, organism-based; details: in vivo
[12] = Oral bioavailability in cynomolgus monkey incubated for 24 hrs by LC-MS/MS analysis; format: ADME, organism-based, Macaca fascicularis; details: in vivo
[13] = Oral bioavailability in Beagle dog incubated for 24 hrs by LC-MS/MS analysis; format: ADME, organism-based, Canis lupus familiaris; details: in vivo
[14] = biological target: Voltage-gated inwardly rectifying potassium channel KCNH2 (Homo sapiens, UniProt Q12809); assay: Inhibition of human ERG by patch clamp method
Sequence of Voltage-gated inwardly rectifying potassium channel KCNH2 (Q12809 whole entry): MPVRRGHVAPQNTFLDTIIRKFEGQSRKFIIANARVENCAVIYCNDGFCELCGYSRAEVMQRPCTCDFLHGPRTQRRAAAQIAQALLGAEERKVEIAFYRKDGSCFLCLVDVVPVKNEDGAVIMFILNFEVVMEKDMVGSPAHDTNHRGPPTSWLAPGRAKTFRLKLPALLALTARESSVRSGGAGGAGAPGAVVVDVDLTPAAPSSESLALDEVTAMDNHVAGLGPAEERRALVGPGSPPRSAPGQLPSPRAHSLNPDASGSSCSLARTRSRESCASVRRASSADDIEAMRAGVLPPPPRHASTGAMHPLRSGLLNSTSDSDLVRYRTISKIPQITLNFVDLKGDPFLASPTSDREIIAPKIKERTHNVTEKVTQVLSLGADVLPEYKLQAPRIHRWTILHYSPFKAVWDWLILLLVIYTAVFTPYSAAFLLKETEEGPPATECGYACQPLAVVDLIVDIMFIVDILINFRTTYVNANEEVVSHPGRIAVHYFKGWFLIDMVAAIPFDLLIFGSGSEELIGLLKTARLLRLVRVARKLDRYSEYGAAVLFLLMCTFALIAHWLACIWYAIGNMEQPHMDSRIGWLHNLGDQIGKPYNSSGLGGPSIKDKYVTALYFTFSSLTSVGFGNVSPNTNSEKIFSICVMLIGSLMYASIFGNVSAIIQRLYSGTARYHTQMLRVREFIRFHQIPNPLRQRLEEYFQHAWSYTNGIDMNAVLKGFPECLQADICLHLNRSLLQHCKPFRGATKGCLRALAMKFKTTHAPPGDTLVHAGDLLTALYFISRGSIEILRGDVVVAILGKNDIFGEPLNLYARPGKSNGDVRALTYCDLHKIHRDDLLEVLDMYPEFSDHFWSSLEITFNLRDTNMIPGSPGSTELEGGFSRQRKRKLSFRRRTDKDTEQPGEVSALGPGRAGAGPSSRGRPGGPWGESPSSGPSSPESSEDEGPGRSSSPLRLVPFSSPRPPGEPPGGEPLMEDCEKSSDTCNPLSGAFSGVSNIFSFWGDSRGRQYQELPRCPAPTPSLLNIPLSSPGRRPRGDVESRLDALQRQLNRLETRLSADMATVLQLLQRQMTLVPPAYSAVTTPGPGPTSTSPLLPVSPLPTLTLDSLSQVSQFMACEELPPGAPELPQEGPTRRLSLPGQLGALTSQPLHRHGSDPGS

[15] = Cardiotoxicity in rabbit assessed as NOAEL by telemetric analysis; format: toxicity, Oryctolagus cuniculus
[16] = Toxicity in rat assessed as increase in unconjugated bilirubin in plasma at 10 to 100 mg/kg, po administered for 4 days; format: organism-based; details: in vivo, 96 h, dose 10-100 mg/kg, time 4 day
Method in brief: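 Rats dosed orally at 10, 30 and 100 mg/kg for 4 days; plasma inspected and unconjugated bilirubin assessed.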

[17] = biological target: T1, UDP-glucuronosyltransferase 1A1 (Homo sapiens, UniProt P22309); assay: Inhibition of human UGT1A1; format: ADME
T1 sequence (P22309 whole entry): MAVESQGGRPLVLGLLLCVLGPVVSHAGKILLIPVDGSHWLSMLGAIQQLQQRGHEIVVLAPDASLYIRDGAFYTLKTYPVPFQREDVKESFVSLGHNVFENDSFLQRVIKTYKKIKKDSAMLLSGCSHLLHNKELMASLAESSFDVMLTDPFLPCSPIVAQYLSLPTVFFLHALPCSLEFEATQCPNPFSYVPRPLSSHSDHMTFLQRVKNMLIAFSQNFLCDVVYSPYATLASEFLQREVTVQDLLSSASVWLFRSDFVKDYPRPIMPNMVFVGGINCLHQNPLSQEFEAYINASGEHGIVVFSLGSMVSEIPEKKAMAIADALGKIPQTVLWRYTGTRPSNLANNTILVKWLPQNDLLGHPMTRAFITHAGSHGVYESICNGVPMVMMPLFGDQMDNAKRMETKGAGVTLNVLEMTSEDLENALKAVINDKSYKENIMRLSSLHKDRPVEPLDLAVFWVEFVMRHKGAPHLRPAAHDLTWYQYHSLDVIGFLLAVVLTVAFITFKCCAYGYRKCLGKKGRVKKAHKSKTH

[18] = biological target: T2, Solute carrier organic anion transporter family member 1B1 (Homo sapiens, UniProt Q9Y6L6); assay: Inhibition of OATP1B1 (unknown origin); format: ADME
T2 sequence (Q9Y6L6 whole entry): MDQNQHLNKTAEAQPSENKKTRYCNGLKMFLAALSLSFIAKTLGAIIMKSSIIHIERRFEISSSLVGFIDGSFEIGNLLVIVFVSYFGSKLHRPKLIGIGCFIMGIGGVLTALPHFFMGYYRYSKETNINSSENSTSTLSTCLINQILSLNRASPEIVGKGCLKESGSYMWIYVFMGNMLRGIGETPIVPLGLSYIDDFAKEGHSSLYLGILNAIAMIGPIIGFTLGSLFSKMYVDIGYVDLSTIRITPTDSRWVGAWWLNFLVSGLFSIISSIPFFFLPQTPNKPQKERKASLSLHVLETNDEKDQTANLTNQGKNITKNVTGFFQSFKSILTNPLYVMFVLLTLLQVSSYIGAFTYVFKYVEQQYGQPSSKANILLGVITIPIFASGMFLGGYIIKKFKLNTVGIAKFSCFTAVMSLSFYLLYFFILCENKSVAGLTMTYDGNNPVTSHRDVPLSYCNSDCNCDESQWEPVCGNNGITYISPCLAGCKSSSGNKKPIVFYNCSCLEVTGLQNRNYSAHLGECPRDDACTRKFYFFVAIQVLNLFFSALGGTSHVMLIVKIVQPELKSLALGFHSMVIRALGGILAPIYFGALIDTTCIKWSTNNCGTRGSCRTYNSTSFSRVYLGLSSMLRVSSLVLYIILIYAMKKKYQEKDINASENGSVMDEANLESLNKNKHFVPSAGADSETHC

[19] = Toxicity in rat assessed as hepatocellular necrosis at 10 to 100 mg/kg, po administered for 4 days by histological assay; format: organism-based; details: in vivo, 96 h, dose 10-100 mg/kg, time 4 day
[20] = Octanol/water partition coefficient, logD of the compound at pH 6.5 by shake flask method; format: physicochemical
Method in brief: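 Octanol/water partitioning by shake flask at pH 6.5.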

[21] = Fraction unbound in human plasma measured after 24 hrs by LC-MS/MS analysis; format: ADME, cell-free
Homo sapiens [22] = assay: Antialzheimer activity in human assessed as reduction in amyloid beta (1 to 42) AUC at 1.3 mg/kg qd relative to control; parameters: scale not given: the % may be the effect or the level left
Homo sapiens [23] = assay: as above; parameters: scale not given: the % may be the effect or the level left; remark: listed apart in the source
[24] = Ratio of drug level in brain to plasma in triple transgenic LaFerla mouse at 30 mg/kg, po measured after 3 hrs; format: ADME, organism-based

Structure (SMILES): CNc1nc(Nc2ccc(-n3cncn3)c(OC)c2)nc(-c2ccccc2)n1
- IC50 [1]: 120 nM
- Activity [2]: Non-Toxic
- Activity (H4 [3]): Active
- Activity (H4 [4]): Active

Structure (SMILES): CNc1nc(Nc2ccc(-n3cnc(Cl)c3)c(OC)c2)nc2c1CC[C@H]2c1ccccc1
- IC50 [1]: 2 nM
- inhibition in vivo at 30 mg/kg [5]: 86%
- inhibition in vivo at 10 mg/kg [6]: 59%
- concentration at 3 h [7]: 2100 nM
- concentration at 3 h [8]: 1700 nM
- remaining at 10 min [9]: 96%
- AUC(0-t) at 24 h [10]: 7.6 µM·h
- Activity (Rattus norvegicus): 25%
- F [11]: 49%
- bioavailability [12]: 44%
- bioavailability [13]: 64%
- IC50 [14]: 200 nM
- NOAEL [15]: 15 µM
- Activity [16]: Toxic
- IC50 [17]: 1400 nM
- IC50 [18]: 690 nM
- Activity [19]: Toxic
- logD [20]: 4.42
- Fu [21]: 0.1%
- Activity (Homo sapiens [22]): 25%
- Activity (Homo sapiens [23]): 25%

Structure (SMILES): CNc1nc(Cc2ccccc2)nc(Nc2ccc(-n3cnc(C)c3)c(OC)c2)n1
- IC50 [1]: 31 nM
- inhibition in vivo at 30 mg/kg [5]: 32%
- BPR [24]: 0.47
